Laboratory results from ChEMBL document CHEMBL4513216, “Probing the Open Global Health Chemical Diversity Library for Multistage-Active Starting Points for Next-Generation Antimalarials” (ACS Infect Dis, 2020).

Assay: Toxicity liver stage against HepG2, at 10uM
Type: cell-based
Parameters: test concentration 10 uM, cell line HepG2-A16-CD81EGFP
Conditions: human, HepG2-A16-CD81EGFP cells; read-out: INHIBITION
In short: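 Uninfected HepG2-A16-CD81EGFP cells, 3 × 10^3 per well, 1536-well, plated on prespotted compound at 10 μM final, parasite-free screening media added to match infected plates; puromycin 10 μM positive, DMSO 0.5% negative; run in parallel with 48 h PbLuc assay at 37 °C, 5% CO2; viability by CellTiter-Glo luminescence, normalized to controls.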

Row | SMILES | cytotoxicity at 10 µM [%]
1 | Cc1n[nH]c2c1C(c1ccc(Cl)cc1)SCC(=O)N2 (configuration not stated) | 19.2
2 | CCOc1nc2cnccc2n(CC(=O)NCc2ccco2)c1=O | -8.84
3 | CCCC(O)CN1CC(C)(C)CN(C(=O)c2ccc(Cl)cc2)CC1=O (configuration not stated) | 2.78
4 | CCOC(=O)[C@@H]1CN2CCNC[C@@H]2[C@H]1c1ccccc1 | 3.88
5 | CCCn1[nH]c(CNc2cccc(Cl)c2)nc1=O | 0.566
6 | O=C(NCC(Cc1cccc(F)c1)N1CCCC1=O)c1ccc(=O)[nH]n1 (configuration not stated) | -0.634
7 | O=C(Cn1cccn1)N1CCC(Oc2cnccn2)CC1 | 7.11
8 | COc1cc(C(=O)NCCc2ccccc2OC)on1 | 0.409
9 | NC(=O)N1CC[C@H](O)[C@@H]1Cc1ccccc1 | 3.32
10 | Cc1nc(CN2CCc3nc(NC(C)C)nc(C)c3C2)cs1 | 2.53
11 | CS(=O)(=O)NC[C@]12COC[C@H]1CN(C(=O)CCc1ccccc1)C2 | -1.23
12 | Cc1ccccc1CS(=O)(=O)c1nnc(C(C)NC(=O)OC(C)(C)C)o1 (configuration not stated) | -1
13 | Cc1c(S(=O)(=O)NCC(C)C)cnn1C | 4.54
14 | Cc1ccc(CNc2n[nH]c(C)n2)cc1 | -2.25
15 | CCc1cc(=O)n(CC(=O)N2CCCC2)c(-c2cccc(F)c2)n1 | 6.75
16 | CN1CCCC(c2nnc3n2CCN(S(=O)(=O)c2ccccc2Cl)C3)C1 (configuration not stated) | -2.92
17 | Cc1cc(N(C)C)cc(C2CCN(S(=O)(=O)c3cccs3)C2)n1 (configuration not stated) | 7.17
18 | O=c1c(CN2CC3CCCN3C[C@@H]2CCO)coc2ccc(Cl)cc12 (some centres not stated) | 3.19
19 | CC(C(=O)NCc1cccs1)N1CCN(Cc2nccn2C)CC1 (configuration not stated) | -14.5
20 | CN(Cc1cnn(C)c1)CC(O)c1ccc2c(c1)OCO2 (configuration not stated) | -9.98
21 | N#Cc1cc(F)ccc1Cn1cncn1 | 11.4
22 | CC(C(=O)NC1CC1)S(=O)(=O)Cc1noc(C(C)(C)C)n1 (configuration not stated) | 9.42
23 | Cc1ccccc1C(=O)NCC(=O)NCc1ccccn1 | -11.9

Row | SMILES | cytotoxicity at 10 µM [%]
24 | NC(=O)CCCNC(=O)Cc1csc(Cc2ccccn2)n1 | -4.56
25 | COc1cc2c(cc1CNC(=O)Cc1cc(C)[nH]n1)OC(C)C2 (configuration not stated) | -13.8
26 | NS(=O)(=O)CCNC(=O)c1cc(Br)c2c(c1)OCCO2 | 1.06
27 | COc1cc(C)ccc1OCC(=O)NS(=O)(=O)c1cc(F)ccc1F | 2.15
28 | CCc1cccc(NS(=O)(=O)c2cc(C)c(C(=O)O)s2)c1 | -1.23
29 | N#Cc1cccnc1NCCNC(=O)N1CCN2CCCCC2C1 (configuration not stated) | 0.242
30 | CC(CNS(=O)(=O)c1cccc(Cl)c1)N1CCN(C)CC1 (configuration not stated) | 9.26
31 | COC(=O)CCN1CCC(C(=O)c2cc(F)ccc2F)CC1 | -11.1
32 | CCn1cnnc1C1CCN(C(=O)c2c(C)oc(C)c2C)CC1 | 5.89
33 | CCN(CC(=O)NC(C)C)C(=O)c1ccc(-c2ccsc2)nc1C | -0.908
34 | CC(CNC(=O)Nc1ccc(F)cc1Br)N1CCOCC1 (configuration not stated) | 9.21
35 | CCOC(C)c1noc(CN2CCCN(c3ccccn3)CC2)n1 (configuration not stated) | -4.05
36 | O=C(NS(=O)(=O)c1ccc(C2CCCCC2)cc1)C1COCCO1 (configuration not stated) | 7.02
37 | CCN(CC(=O)N(C)C)C(=O)C(C)(C)c1ccc2c(c1)OCCO2 | 1.22
38 | Cc1occc1C(=O)NC1CCN(C(=O)Nc2cccnc2)CC1 | 8.98
39 | Cc1cccc(CCNC(=O)CCS(=O)(=O)C2CCCC2)c1 | 9.27
40 | Cc1cccc(C2CCCN2C(=O)CN(C)S(C)(=O)=O)c1C (configuration not stated) | 12.3
41 | CCOCC(=O)NC(C#N)c1cnn(-c2ccccc2)c1 (configuration not stated) | -4.39
42 | Cc1ccnc(NCc2ccccc2N2CCOCC2)n1 | -0.268
43 | CN1CCN(c2ccc(Br)cc2NC(=O)c2ccco2)CC1 | -6.09
44 | CCOCC(=O)Nc1cccnc1-n1ccnc1C | 3.62
45 | CC(C)CCN1CCN(C(=O)c2ccc(=O)[nH]n2)CC1 | -6.96
46 | Cc1nc(NC(=O)OC(C)(C)C)sc1C(=O)O | 7.89

Row | SMILES | cytotoxicity at 10 µM [%]
47 | c1ccc2nc(NCC3(N4CCOCC4)CCSC3)cnc2c1 (configuration not stated) | 12.7
48 | CC(CCc1ccccc1)N1CCC(C(=O)NCc2ccccc2)CC1 (configuration not stated) | 11
49 | CCn1ncc(C(=O)NCc2ccc(C)c(OC)c2)c1C(F)(F)F | 10.2
50 | O=C1CCC(C(=O)Nc2cnn(-c3ccccc3Br)c2)N1 (configuration not stated) | 3.56
51 | CC(C)c1noc(CCCC(=O)NCCOc2ccccc2)n1 | 1.03
52 | CCc1nc(C2CCCN2Cc2nc(CCOC)no2)no1 (configuration not stated) | -10.8
53 | CCOc1cccc(C(=O)NCCC(=O)Nc2ccncc2)c1 | 2.37
54 | Cn1c2c(c(=O)n1C)CN(C(=O)c1cccc(F)c1)CCC2 | -101
55 | Cc1nc2c(c(NC(C)C)n1)CCN(C(=O)CCO)CC2 | -109
56 | CN(C)C(=O)CO[C@H]1CO[C@@]2(CCN(S(C)(=O)=O)C2)C1 | -106
57 | O=C(c1ncccn1)N1C[C@@H]2COC[C@]2(COc2cccnc2)C1 | -91.5
58 | COCC1CN(C(=O)Cc2ccsc2)Cc2c1cnn2C (configuration not stated) | -67
59 | O=S(=O)(NCc1cc2n(n1)CCNC2)c1ccc(OC(F)(F)F)cc1 | 11.5
60 | OC1(CN2CCCCC2)CCN(c2cccc(C(F)(F)F)n2)C1 (configuration not stated) | -10.4
61 | CCCOCC(=O)N1CCCC(c2nnc(CN3CCCCC3)n2C)C1 (configuration not stated) | -2.34
62 | Cc1ncsc1CN(Cc1ccccc1)Cc1ncc[nH]1 | -3.22
63 | CCN(Cc1ccccc1)C(=O)CCN1CC(O)C1 | 7.48
64 | Cc1ccc(CN(CCN(C)C)C(=O)Nc2cnn(C)c2)s1 | 4.16
65 | CC(C)=CCC1(C(=O)O)CCCN(c2cc(N)ncn2)C1 (configuration not stated) | 10.1
66 | CO[C@@]1(C)C[C@@H](O)C12CCN(C(=O)CCn1c(C)cccc1=O)CC2 | 3.43
67 | CC(=O)N[C@@H]1CN(CC(=O)NCc2ccccc2C)C[C@H]1C(C)C | 4.25
68 | O=C(Cn1cccc1)NCC1CCN(Cc2cc3ccccc3[nH]2)C1 (configuration not stated) | 12.6
69 | CC(=O)NC1CCN(c2nc(N(C)C)nc3c2CCCC3)CC1 | -10.7

Row | SMILES | cytotoxicity at 10 µM [%]
70 | Cc1cc(NCC2CCS(=O)(=O)C2)n2nc(C)cc2n1 (configuration not stated) | 1.41
71 | Cc1ncc(C)c(N2CCC(CCc3ccccc3)(C(=O)O)CC2)n1 | 3.49
72 | COc1ccc(CC2CN(C(=O)c3ocnc3C)CCO2)cc1 (configuration not stated) | 11.4
73 | Cc1ccsc1CN(C)CCc1scnc1C | -17.6
74 | c1ccc(CCN2CCCC(Cn3ccnc3)C2)cc1 (configuration not stated) | 1.43
75 | Cc1ccccc1N1CCN(C2CCCN(C(=O)CCC(C)C)C2)CC1 (configuration not stated) | -5.95
76 | O=C(O)c1ccccc1-c1c(-c2ccccc2)ncn1C[C@H]1CCCN1 | 6.07
77 | O=C(c1cnc(O)cn1)N(Cc1ccsc1)CC1CCCO1 (configuration not stated) | 3.7
78 | Cc1nc(N(C)C/C=C/c2ccccc2)c2cnn(C)c2n1 | 0.0448
79 | O=C1CCCN1CCc1noc(-c2ccc3[nH]cnc3c2)n1 | 8.74
80 | COc1cccc(C(C(=O)O)N(C)Cc2ccc(C)o2)c1 (configuration not stated) | -1.35
81 | Cc1cnc(N(C)Cc2cnc3ccccc3n2)nc1N(C)C | 6.7
82 | COCC1CCN(S(=O)(=O)N2C[C@H](c3ccccc3)[C@@H](N)C2)CC1 | 1.12
83 | COc1ccc(CN2CCN(C3CCc4ccccc4C3)CC2)cc1O (configuration not stated) | -6.55
84 | Cc1nc(N2C[C@@H](CN3CCCCC3)[C@@H](CO)C2)c2sccc2n1 | -5.12
85 | Cc1nn(C)c2nc(NCCCN3CCCC(CO)C3)sc12 (configuration not stated) | -14.2
86 | CC(=O)N1CCC(N[C@@H]2CC[C@@H]2NS(=O)(=O)c2cccnc2)CC1 | 2.98
87 | CCc1noc(C)c1C(=O)N1C[C@H](NS(C)(=O)=O)[C@@H](C2CC2)C1 | 1.23
88 | Cc1ccccc1CSc1nc(N)cc(N2CCOCC(CO)C2)n1 (configuration not stated) | -9.23
89 | Cc1nc(N)sc1C(=O)N1CCC(C(O)Cc2ccccc2)CC1 (configuration not stated) | 2.29
90 | O=C(CCc1cc2n(n1)CCCN(C(=O)c1ccccn1)C2)NC1CC1 | -13.7
91 | Cc1cc(CN2CCCC2c2noc(C(C)C)n2)on1 (configuration not stated) | -0.713
92 | CN1CCN(C2CCN(CCCOc3ccc(F)cc3)CC2)C1=O | 0.28

Row | SMILES | cytotoxicity at 10 µM [%]
93 | Cc1cc(CN2CCCC2c2c(C)nn(C)c2Cl)on1 (configuration not stated) | -4.77
94 | Cc1nc2ccnn2c(C)c1CCC(=O)N1CCN(CCO)CC1 | -6.29
95 | CC(C)(CNC(=O)COc1cccc(F)c1)C(N)=O | -4.89
96 | COc1c(CNC2CCOc3ccccc32)c(C(C)C)nn1C (configuration not stated) | -0.169
97 | Cc1ncsc1C(=O)N(C)Cc1ccncc1 | -0.524
98 | CNS(=O)(=O)Cc1ccc(CNC(=O)Nc2cccnc2)cc1 | 0.684
99 | Cc1ccc(S(=O)(=O)Nc2ccc(=O)n(C)c2)cc1 | 1.07
100 | Cc1cnn(CC(C)NCc2csc(-c3cnn(C)c3)n2)c1 (configuration not stated) | 5.32
101 | CCOc1ncccc1C(=O)N1CCCCC1c1nccs1 (configuration not stated) | -8.7
102 | COCC(=O)N1CCC2(CC1)NC(=O)c1ccccc12 | 3.15
103 | COCCN1CCOCC2(CCCN(Cc3cccc(F)c3)C2)C1 (configuration not stated) | 0.346
104 | CNC(=O)[C@@H]1C[C@H]2CN(Cc3nccs3)C[C@H]2N1C | 7.73
105 | c1ccc(CN2CCc3ncnc(-c4ccncc4)c3CC2)nc1 | -73.1
106 | Cn1nc(CN2CCCCC2)c2c1CN(C(=O)c1cccc(C#N)c1)C2 | -2.21
107 | O=C1CCC2(CCN(Cc3ccc(F)cc3)CC2)N1Cc1ccccc1 | -1.63
108 | Cc1csc([C@H]2C[C@H]3CN(Cc4cc(C)on4)CC[C@@H]3O2)n1 | -98
109 | Cc1cccc(-c2ccc3nc(C4CCN(CC5CC5)CC4)nn3c2)c1 | -12.2
110 | Cc1c(C2N3CC4(C)CN2CC(C)(C3)C4=O)[nH]c(=O)[nH]c1=O (configuration not stated) | 6.57
111 | c1ccc(-c2nnc(CN3C[C@H]4CC[C@@H](C3)N(CC3CCC3)C4)o2)cc1 | -8.51
112 | O=c1[nH][nH]c2cn(-c3ccc(Br)cc3)c(=O)n12 | -11.8
